Results: publication PMC9898131 (Nature chemical biology, 2022)

Target: COQ8A^NΔ250 (Homo sapiens, UniProt Q8NI60)
Assay: Differential scanning fluorimetry
Type: binding
Conditions: 100 μM inhibitor, 10 μM COQ8A^NΔ250
Outline: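 Recombinant COQ8A^NΔ250 purified on cobalt IMAC resin, exchanged into 20 mM HEPES pH 7.2, 300 mM NaCl, 10% glycerol, 5 mM BME. They were spun briefly, then kept 10 min at room temperature in the dark before melting.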

Sequence of COQ8A^NΔ250 (Q8NI60 251-647 limits assumed, stated change not applied): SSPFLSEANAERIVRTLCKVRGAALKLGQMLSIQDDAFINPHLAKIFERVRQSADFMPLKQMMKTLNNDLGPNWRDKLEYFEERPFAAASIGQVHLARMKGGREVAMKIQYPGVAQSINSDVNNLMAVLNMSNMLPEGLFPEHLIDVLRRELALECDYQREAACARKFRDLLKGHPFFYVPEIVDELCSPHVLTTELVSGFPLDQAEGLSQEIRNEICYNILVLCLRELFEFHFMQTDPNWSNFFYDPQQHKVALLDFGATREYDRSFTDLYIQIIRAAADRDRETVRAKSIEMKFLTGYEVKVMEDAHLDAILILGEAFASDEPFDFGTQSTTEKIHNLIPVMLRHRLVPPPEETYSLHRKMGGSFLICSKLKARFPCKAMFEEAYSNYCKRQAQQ

SMILES: C#Cc1cccc(Nc2ncnc3cc(OCCOC)c(OCCOC)cc23)c1 [erlotinib]
- COQ8A melting temperature increase (ΔTm): weak-binding control
